# Laboratory results from ChEMBL document CHEMBL1629614, “Inhibition of methionyl-tRNA synthetase by REP8839 and effects of resistance mutations on enzyme activity” (Antimicrob Agents Chemother, 2009).
# B1: Methionine--tRNA ligase (Staphylococcus aureus subsp. aureus MW2), Q8NY00 A247E (protein)
# chain: MAKETFYITTPIYYPSGNLHIGHAYSTVAGDVIARYKRMQGYDVRYLTGTDEHGQKIQEKAQKAGKTEIEYLDEMIAGIKQLWAKLEISNDDFIRTTEERHKHVVEQVFERLLKQGDIYLGEYEGWYSVPDETYYTESQLVDPQYENGKIIGGKSPDSGHEVELVKEESYFFNISKYTDRLLEFYDQNPDFIQPPSRKNEMINNFIKPGLADLAVSRTSFNWGVHVPSNPKHVVYVWIDALVNYISELGYLSDDESLFNKYWPADIHLMAKEIVRFHSIIWPILLMALDLPLPKKVFAHGWILMKDGKMSKSKGNVVDPNILIDRYGLDATRYYLMRELPFGSDGVFTPEAFVERTNFDLANDLGNLVNRTISMVNKYFDGELPAYQGPLHELDEEMEAMALETVKSYTESMESLQFSVALSTVWKFISRTNKYIDETTPWVLAKDDSQKDMLGNVMAHLVENIRYAAVLLRPFLTHAPKEIFEQLNINNPQFMEFSSLEQYGVLTESIMVTGQPKPIFPRLDSEAEIAYIKESMQPPATEEEKEEIPSKPQIDIKDFDKVEIKAATIINAEHVKKSDKLLKIQVDLDSEQRQIVSGIAKFYTPDDIIGKKVAVVTNLKPAKLMGQKSEGMILSAEKDGVLTLVSLPSAIPNGAVIK
# B2: Methionine--tRNA ligase (Staphylococcus aureus subsp. aureus MW2), Q8NY00 G223C (protein)
# chain: MAKETFYITTPIYYPSGNLHIGHAYSTVAGDVIARYKRMQGYDVRYLTGTDEHGQKIQEKAQKAGKTEIEYLDEMIAGIKQLWAKLEISNDDFIRTTEERHKHVVEQVFERLLKQGDIYLGEYEGWYSVPDETYYTESQLVDPQYENGKIIGGKSPDSGHEVELVKEESYFFNISKYTDRLLEFYDQNPDFIQPPSRKNEMINNFIKPGLADLAVSRTSFNWCVHVPSNPKHVVYVWIDALVNYISALGYLSDDESLFNKYWPADIHLMAKEIVRFHSIIWPILLMALDLPLPKKVFAHGWILMKDGKMSKSKGNVVDPNILIDRYGLDATRYYLMRELPFGSDGVFTPEAFVERTNFDLANDLGNLVNRTISMVNKYFDGELPAYQGPLHELDEEMEAMALETVKSYTESMESLQFSVALSTVWKFISRTNKYIDETTPWVLAKDDSQKDMLGNVMAHLVENIRYAAVLLRPFLTHAPKEIFEQLNINNPQFMEFSSLEQYGVLTESIMVTGQPKPIFPRLDSEAEIAYIKESMQPPATEEEKEEIPSKPQIDIKDFDKVEIKAATIINAEHVKKSDKLLKIQVDLDSEQRQIVSGIAKFYTPDDIIGKKVAVVTNLKPAKLMGQKSEGMILSAEKDGVLTLVSLPSAIPNGAVIK
# B3: Methionine--tRNA ligase (Thermus thermophilus (strain HB8 / ATCC 27634 / DSM 579)), P23395 (protein)
# chain: MEKVFYVTTPIYYVNAEPHLGHAYTTVVADFLARWHRLDGYRTFFLTGTDEHGETVYRAAQAAGEDPKAFVDRVSGRFKRAWDLLGIAYDDFIRTTEERHKKVVQLVLKKVYEAGDIYYGEYEGLYCVSCERFYTEKELVEGLCPIHGRPVERRKEGNYFFRMEKYRPWLQEYIQENPDLIRPEGYRNEVLAMLAEPIGDLSISRPKSRVPWGIPLPWDENHVTYVWFDALLNYVSALDYPEGEAYRTFWPHAWHLIGKDILKPHAVFWPTMLKAAGIPMYRHLNVGGFLLGPDGRKMSKTLGNVVDPFALLEKYGRDALRYYLLREIPYGQDTPVSEEALRTRYEADLADDLGNLVQRTRAMLFRFAEGRIPEPVAGEELAEGTGLAGRLRPLVRELKFHVALEEAMAYVKALNRYINEKKPWELFKKEPEEARAVLYRVVEGLRIASILLTPAMPDKMAELRRALGLKEEVRLEEAERWGLAEPRPIPEEAPVLFPKKEAKVEAKPKEEAWIGIEDFAKVELRVAEVLAAEKHPNADRLLVLRLSLGNEERTVVSGIAKWYRPEELVGKKVVLVANLKPAKLRGIESQGMILAAQEGEALALVTVEGEVPPGAVVK
# Experiments:
# [1] = compound: C=C(F)c1sc(CNCCCNc2cc(=O)c3ccccc3[nH]2)c(C)c1Br; assay: Activity of Staphylococcus aureus MetRS A247E mutant by ATP:PPi exchange assay in presence of methionine
# Summary of the method: (§1)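 Purified S. aureus MetRS (wild type or mutant; E. coli-expressed, ammonium sulfate cut, anion exchange) at 30 nM. ATP:PPi exchange at 30°C in 100 mM Tris-HCl pH 8.0, 5–10 mM Mg acetate, 80 mM KCl, 2.5 mM DTT, [32P]PPi plus cold PPi equal to ATP. Quenched with EDTA over 1–10 min, PEI-cellulose TLC, phosphorimager. Initial velocities versus varied ATP or methionine fit to Michaelis-Menten.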
# [2] = compound: C=C(F)c1sc(CNCCCNc2cc(=O)c3ccccc3[nH]2)c(C)c1Br; assay: Activity of Staphylococcus aureus MetRS A247E mutant by ATP:PPi exchange assay in presence of ATP; summary of the method: as §1
# [3] = compound: C=C(F)c1sc(CNCCCNc2cc(=O)c3ccccc3[nH]2)c(C)c1Br; assay: Ratio of Kcat to Km for Staphylococcus aureus MetRS A247E mutant in presence of methionine
# Summary of the method: (§2)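 Purified recombinant S. aureus MetRS (30 nM) was assayed by ATP:PPi exchange at 30°C in Tris pH 8.0 with Mg acetate, KCl and DTT. [32P]PPi was matched to ATP, and ATP or methionine was varied. Time points from 1 to 10 min were quenched with EDTA, separated by PEI-cellulose TLC and read by phosphorimager. Initial rates were fitted to Michaelis-Menten.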
# [4] = compound: C=C(F)c1sc(CNCCCNc2cc(=O)c3ccccc3[nH]2)c(C)c1Br; assay: Activity of streptococcus aureus MetRS A247E mutant by scintillation proximity assay in presence of tRNA; conditions: Staphylococcus aureus
# [5] = compound: C=C(F)c1sc(CNCCCNc2cc(=O)c3ccccc3[nH]2)c(C)c1Br; assay: Ratio of Kcat to Km for Staphylococcus aureus MetRS A247E mutant in presence of ATP; summary of the method: as §2
# [6] = compound: C=C(F)c1sc(CNCCCNc2cc(=O)c3ccccc3[nH]2)c(C)c1Br; assay: Ratio of Kcat to Km for Staphylococcus aureus MetRS A247E mutant in presence of tRNA
# Summary of the method: (§3)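 Purified recombinant S. aureus MetRS was assayed by tRNA aminoacylation at 30°C for 1 to 7.5 min to obtain initial rates. Buffer was Tris pH 8.0 with Mg acetate, 2.5 mM ATP, KCl, DTT, BSA, [3H]methionine and crude E. coli tRNA. Reactions were EDTA-stopped, and charged tRNA was read by scintillation proximity with polylysine beads at pH 2.0.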
# [7] = compound: C=C(F)c1sc(CNCCCNc2cc(=O)c3ccccc3[nH]2)c(C)c1Br; assay: Activity of streptococcus aureus MetRS G223C mutant by scintillation proximity assay in presence of tRNA; conditions: Staphylococcus aureus
# [8] = compound: C=C(F)c1sc(CNCCCNc2cc(=O)c3ccccc3[nH]2)c(C)c1Br; assay: Activity of Staphylococcus aureus MetRS G223C mutant by ATP:PPi exchange assay in presence of methionine; summary of the method: as §1
# [9] = compound: C=C(F)c1sc(CNCCCNc2cc(=O)c3ccccc3[nH]2)c(C)c1Br; assay: Ratio of Kcat to Km for Staphylococcus aureus MetRS G223C mutant in presence of tRNA; summary of the method: as §3
# [10] = compound: C=C(F)c1sc(CNCCCNc2cc(=O)c3ccccc3[nH]2)c(C)c1Br; assay: Activity of Staphylococcus aureus MetRS G223C mutant by ATP:PPi exchange assay in presence of ATP; summary of the method: as §1
# [11] = compound: C=C(F)c1sc(CNCCCNc2cc(=O)c3ccccc3[nH]2)c(C)c1Br; assay: Ratio of Kcat to Km for Staphylococcus aureus MetRS G223C mutant in presence of methionine; summary of the method: as §2
# [12] = compound: C=C(F)c1sc(CNCCCNc2cc(=O)c3ccccc3[nH]2)c(C)c1Br; assay: Ratio of Kcat to Km for Staphylococcus aureus MetRS G223C mutant in presence of ATP; summary of the method: as §2
# [13] = compound: C=C(F)c1sc(CNCCCNc2cc(=O)c3ccccc3[nH]2)c(C)c1Br; assay: Activity of Thermus thermophilus HB8 MetRS by ATP:PPi exchange assay in presence of methionine
# [14] = compound: C=C(F)c1sc(CNCCCNc2cc(=O)c3ccccc3[nH]2)c(C)c1Br; assay: Activity of Thermus thermophilus HB8 MetRS by ATP:PPi exchange assay in presence of ATP
protein,measurement,setting,value
B1,Km,[1],220 µM
same,kcat,[1],11 s⁻¹
same,Km,[2],1140 µM
same,kcat/Km,[3],0.05 µM⁻¹ s⁻¹
same,Km,[4],1.3 µM
same,kcat,[4],0.057 s⁻¹
same,kcat/Km,[5],0.01 µM⁻¹ s⁻¹
same,kcat/Km,[6],0.044 µM⁻¹ s⁻¹
B2,Km,[7],2.5 µM
same,kcat,[7],0.037 s⁻¹
same,Km,[8],680 µM
same,kcat,[8],10 s⁻¹
same,kcat/Km,[9],0.015 µM⁻¹ s⁻¹
same,Km,[10],750 µM
same,kcat/Km,[11],0.01 µM⁻¹ s⁻¹
same,kcat/Km,[12],0.013 µM⁻¹ s⁻¹
B3,Km,[13],18 µM
same,Km,[14],180 µM
